In the library only some 2.4% were active in any assay of this set; here they are far more common.
rRNA inh HTS: reduced GFP signal of wild-type E. coli, primary screen, bacterial rRNA inhibitor project, GFP/RFP fluorescence, OD600, single point. E. coli WT GFP vs humanized-ribosome RFP mutants, 24 h; hits give low values; DMSO median 0, no signal -100. hit rate 1.6% among 350,000. GFP signal change (wild-type ribosome), % (no concentration beside the values). AID 720706, 2013;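 active = significant combined selectivity score with lowered wild-type GFP, culture density cut under 30%, mutant RFP and density less affected; inactive = any of these conditions unmet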
ERAP1 inh: human ERAP1 aminopeptidase inhibitors, primary screen, biochemical, single point, plate reader; inhibition, % at 10.7 µM; hit rate 0.15% among 340,000; recombinant ERAP1, Leu-AMC fluorescence, 60 min;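 active = mean replicate inhibition of at least 30%, or all replicates individually reaching that 30% level; inactive = mean below 30% and not every replicate reaching it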
ARNT TACC3 PPI: disruptors of ARNT/TACC3 protein interaction, primary screen, biochemical, AlphaScreen, single concentration; Transforming acidic coiled-coil-containing protein 3 (Homo sapiens), Q9Y6A5; AlphaScreen His-ARNT PAS-B/GST-TACC3 binding, luminescence; TACC3 fragment carries E629A point mutation; inhibition, % at 9.99 µM; hit rate 0.66% among 390,000; AID 623870, 2012;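 active = mean inhibition of replicates at least 50% and at least half of replicates each reaching 50%; inconclusive = half or more replicates reach 50% but mean below 50%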
PGC1a acetyl inh: inhibitors of PGC1a acetylation signal, primary screen, cell-based, U2OS, AlphaScreen, inhibitor mode; hit rate 0.17% among 350,000; AlphaScreen anti-acetyl-lysine; with virally co-expressed GCN5 acetyltransferase; inhibition, % at 15.6 µM;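 active = every replicate shows inhibition of at least 40%; inconclusive = mean inhibition at least 40% but some replicate below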
S100A4 inh HTS: inhibitors of S100A4-myosin IIA peptide binding, primary screen, biochemical, fluorescence polarization, TAMRA-MyoIIA peptide; hit rate 0.14% among 360,000; Protein S100-A4 (Homo sapiens), P26447; inhibition, % at 10.7 µM; AID 652163, 2013;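 active = mean inhibition of at least 70% across replicates, with every replicate also reaching that level; inconclusive = mean inhibition reaches 70% but some replicates fall short; inactive = mean inhibition below 70%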
Target sequence (P26447 whole entry, looked up): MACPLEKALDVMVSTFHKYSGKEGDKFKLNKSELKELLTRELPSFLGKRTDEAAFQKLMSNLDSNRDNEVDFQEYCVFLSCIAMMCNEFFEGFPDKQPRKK
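Test system: S100A4 monomer protein. Medium: HEPES buffer with Ca2+, pH 7.2. Reagent: fluorescent myosin IIA peptide, 5 nM. Compound dosing: single-point compound testing. Timing: 5 min between mix addition and reading. Benchmarks: DMSO neutral and TFP positive wells.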
Casp6 inh: human caspase-6 inhibitors, primary screen, biochemical, VEID-R110 fluorescence, single point, set 2 | hit rate 0.53% among 350,000 | inhibition, % at 12.5 µM | P55212 | purified caspase-6, Z-VEID-R110 cleavage fluorescence;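 active = mean inhibition across replicates at least about 35%, with every replicate also reaching that limit, limit read from the data; inconclusive = only one of the two criteria met; inactive = neither criterion met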
Target sequence (P55212 24-179 limits assumed): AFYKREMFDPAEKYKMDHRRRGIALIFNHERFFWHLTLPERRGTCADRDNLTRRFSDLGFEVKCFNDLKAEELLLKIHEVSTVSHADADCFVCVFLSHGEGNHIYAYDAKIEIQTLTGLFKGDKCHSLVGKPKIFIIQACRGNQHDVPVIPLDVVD
Target sequence (P55212 194-293 limits assumed): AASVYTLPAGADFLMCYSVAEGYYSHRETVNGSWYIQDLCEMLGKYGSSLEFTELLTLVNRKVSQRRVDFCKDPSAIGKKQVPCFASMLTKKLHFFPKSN
HepG2 tox: cytotoxicity in HepG2 cells, dose response, cytotoxicity control, cell-based, CellTiter-Glo luminescence, cherry-pick, set 4; 30 tested, under 10 active; activity change, negative = cytotoxicity, unspecified at 26 µM; shares compounds with rRNA inh HTS; AID 743480, 2014; HepG2 viability, ATP luminescence, 72 h;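 active = compounds whose fitted half-maximal signal-loss concentration is at most twice their highest valid dose; inconclusive = flat curve with 30 to 70% signal loss, or poor fit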
AID977621: growth inhibition of wild-type GFP E. coli, dose response, H69 mutant RFP, cherry-pick. 1,900 tested, under 10 active. activity change, negative = inhibition at 50 µM. E. coli wild-type GFP strain growth, fluorescence, 24 h. shares compounds with rRNA inh HTS;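 active = Wild-type ribosome reporter drop at least double the humanized mutant ribosome reporter drop, growth loss under a set limit; inconclusive = no clear call, values can overlap the other calls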;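 note: wild-type GFP and H69 mutant RFP strains grown together 50/50 in each well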
AID977628: E. coli growth inhibition, wild-type GFP versus h24 humanized RFP strain, dose response, h24 mutant RFP vs wild-type GFP, cherry-pick; shares compounds with rRNA inh HTS; E. coli WT GFP strain growth, fluorescence, 24 h; activity change, negative = inhibition at 50 µM; 1,900 tested, under 10 active; AID 977628, 2014;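 active = compound lowering the normal-ribosome reporter at least twice as much as the humanized-ribosome reporter, growth loss under a set limit; inconclusive = no clear call, values can overlap the other calls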;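 note: wild-type GFP and h24 humanized RFP strains co-cultured 1 to 1 per well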
Of the large screens only hits and unclear results are named; the others gave an inactive call (follow-up assays come after a bar, where shown).

Cc1noc(NS(=O)(=O)c2ccc(NC(=O)c3cc(-c4ccccc4Cl)nc4ccccc34)cc2)c1C	rRNA inh HTS -23.9 (no result: PGC1a acetyl inh) | AID977621 inactive
COc1ccccc1N(C)S(=O)(=O)c1ccc(C(=O)NC(C)c2ccccc2)cc1 (stereo not drawn)	rRNA inh HTS -18 (no result: ERAP1 inh) | AID977628 inconclusive
CN(C)CCCNC(=O)c1ccc(/C=N/O)nc1	none
CC1CCCCN1C(=O)C1CCCN(S(=O)(=O)c2cccc3nsnc23)C1 (stereo not drawn)	rRNA inh HTS -20 | AID977621 inactive | AID977628 inconclusive
CCOc1cc2c(C#N)c(N(CC)CC)nc(N)c2c(N)n1	none (no result: Casp6 inh)
CC(=O)c1cccc(NC(=O)c2cccc(NC(=O)c3ccco3)c2)c1	none
C=CCOC(=O)[C@H]1[C@@H]2C(=O)O[C@@H](c3ccccc3)[C@@H](c3ccccc3)N2[C@@H](c2ccc(OCCOC(=O)[C@@H]3C[C@@H]4C(=O)N[C@@H](CC(C)C)C(=O)N4[C@@H]3c3cccc(OCCO)c3)cc2)[C@]12C(=O)Nc1ccccc12	none (no result: rRNA inh HTS, ARNT TACC3 PPI, PGC1a acetyl inh)
COC(=O)CNC(=O)COC(=O)c1ccc(Cl)nc1	rRNA inh HTS -18.6 | AID977621 inactive | AID977628 inactive
O=C(Nc1ccccc1Br)c1c(F)cccc1Cl	none (no result: ERAP1 inh, PGC1a acetyl inh)
COC(=O)c1cc(S(=O)(=O)NCc2ccc3c(c2)OCO3)cn1C	rRNA inh HTS -13.0 | AID977621 inactive | AID977628 inactive
Cc1nc2ccccc2nc1N1CCCC1	none (no result: ERAP1 inh)
CCCNC(=O)N1[C@H](CN(C)C(C)=O)[C@H](c2ccc(C3=CCCC3)cc2)[C@@H]1CO	none
CSc1nc2nc3c(cc2c(=O)n1-c1ccccc1C)CCCC3	rRNA inh HTS -30 | AID977621 inactive | AID977628 inactive
O=C(COc1ccc(Br)cc1)Nc1ccc(C(=O)Nc2ccccc2C(=O)O)cc1	rRNA inh HTS -28 (no result: PGC1a acetyl inh) | AID977621 inactive | AID977628 inactive
CC(NC(=O)C1C2C=CC(C2)C1C(=O)O)c1ccccc1 (stereo not drawn)	none (no result: rRNA inh HTS, ERAP1 inh, S100A4 inh HTS, Casp6 inh)
CC(OC(=O)CCc1nc2ccccc2c(=O)[nH]1)C(=O)c1ccc(Br)cc1 (stereo not drawn)	rRNA inh HTS -23.5 (no result: PGC1a acetyl inh) | AID977628 inconclusive
CN1CCN(C(=O)C[C@@H]2CC[C@@H](NS(=O)(=O)c3cccc(F)c3)[C@@H](CO)O2)CC1	none (no result: ARNT TACC3 PPI)
CC(C)NC(=O)N(C)C[C@H]1Oc2cc(-c3ccncc3)ccc2S(=O)(=O)N([C@@H](C)CO)C[C@H]1C	none
COc1nc(OC)nc(N2CCC(C(=O)NCc3ccco3)CC2)n1	none (no result: rRNA inh HTS, ERAP1 inh, S100A4 inh HTS, Casp6 inh)
Cc1ccc2nc(N(CCN(C)C)C(=O)C3CCN(S(=O)(=O)c4cccs4)CC3)sc2c1	rRNA inh HTS -11 (no result: ARNT TACC3 PPI) | AID977621 inconclusive
CO[C@@H]1CN(C)C(=O)c2ccc(NC(=O)c3nc4ccccc4s3)cc2OC[C@@H](C)N(Cc2ccncc2)C[C@@H]1C	rRNA inh HTS -25 | AID977628 inconclusive
O=C(Nc1ccc(Br)cc1)c1cccnc1N1CCCCC1	rRNA inh HTS -33.8 | AID977621 inactive | AID977628 inactive
CC(=O)Nc1ccc(NS(=O)(=O)c2cc(Cl)sc2Cl)cc1	none
Cn1c(=O)c2c(ncn2CC(O)CNc2ccc(F)cc2)n(C)c1=O (stereo not drawn)	rRNA inh HTS -27.3 | AID977621 inactive | AID977628 inactive
COc1ccccc1C1CCN(Cc2cccc([N+](=O)[O-])c2)CC1	rRNA inh HTS -24 (no result: PGC1a acetyl inh) | AID977628 inconclusive
Cn1c(SCC(=O)N2CCCC2)nc2ccccc21	none (no result: ARNT TACC3 PPI, PGC1a acetyl inh)
Cc1[nH][nH]c(=O)c1C(c1ccc(F)cc1)c1c(C)[nH][nH]c1=O	none
CO[C@H]1CN(C)C(=O)c2cc(NC(=O)Nc3cc(Cl)cc(Cl)c3)ccc2OC[C@H](C)NC[C@@H]1C	none (no result: ERAP1 inh, ARNT TACC3 PPI, S100A4 inh HTS, Casp6 inh)
C[C@@H]1CCCCO[C@@H](CN(C)C(=O)CCCN(C)C)[C@@H](C)CN([C@H](C)CO)C(=O)c2cc(NC(=O)Nc3cccc4ccccc34)ccc2O1	none | AID977621 inactive | AID977628 inconclusive
Cc1cc(C)cc(NC(=O)c2cccc(NC(=O)c3ccco3)c2)c1	rRNA inh HTS -24.1 | AID977621 inactive
C[C@@H]1CCCCO[C@H](CN(C)C(=O)CCCN(C)C)[C@H](C)CN([C@@H](C)CO)C(=O)c2cc(NC(=O)Nc3cccc4ccccc34)ccc2O1	rRNA inh HTS -36, S100A4 inh HTS inconclusive | HepG2 tox inactive
CCOc1cc(/C=C(\CC(=O)O)c2nc3ccccc3s2)ccc1OCC(=O)Nc1cccc(C(F)(F)F)c1	none (no result: PGC1a acetyl inh)
Cc1cc(C(=O)Nc2ccc3ccccc3c2)c(C)o1	rRNA inh HTS -22.0 (no result: PGC1a acetyl inh) | AID977621 inactive | AID977628 inactive
COc1cccc(C(=O)N2CCN(Cc3cc(Br)ccc3OC)CC2)c1	none (no result: rRNA inh HTS, ERAP1 inh, S100A4 inh HTS, Casp6 inh)
CCn1ncc(Br)c1C(=O)Nc1ccc2c(c1)OCCO2	rRNA inh HTS -21 | AID977628 inactive
O=C(COc1cc(F)ccc1[N+](=O)[O-])NCCCc1ccccc1	rRNA inh HTS -27.4 (no result: PGC1a acetyl inh) | AID977621 inactive | AID977628 inactive
COc1ccccc1CC(=O)NCCCc1ccccc1	rRNA inh HTS -23.0 | AID977621 inactive | AID977628 inconclusive
O=C(OCC1COc2ccccc2O1)c1ccccc1F (stereo not drawn)	rRNA inh HTS -20 | AID977621 inactive | AID977628 inactive

Assay outcomes deposited in PubChem BioAssay by Broad Institute.
